# Measured values of several laboratories.
# Each line is one published result; the experiments were not run side by side.
# Target: G protein-coupled receptor kinase 4 (GRK4, Homo sapiens, UniProt P32298)
SMILES,effect on,mode,method,tested at,quantity,value
C[C@H](c1ccc(F)cc1)N(Cc1cccc(C(=O)O)c1)C(=O)c1cnc2ccccc2c1,cell-free assay,,competition with immobilised ligand,1 µM,remaining binding,100%
O=C1NC(=O)c2cc(Nc3ccc(F)cc3)c(Nc3ccc(F)cc3)cc21,cell-free assay,,,0.5 µM,remaining signal,103%
CN(C)C1CCN(CC#Cc2nn(C3CCCC3)c3nc(NCc4ccccc4)ncc23)C1 (centres unmarked),enzyme activity,inhibitor,FRET,10 µM,inhibition,-6%
Cc1ccc(C(=O)Nc2ccc(CN3CCN(C)CC3)c(C(F)(F)F)c2)cc1C#Cc1cnc2cccnn12,enzyme activity,inhibitor,,23.5 nM,remaining activity,96%
c1ccc(N2CCN(Cc3nc4ccccc4[nH]3)CC2)nc1,binding,,competition with immobilised ligand,1 µM,remaining binding,100%
CC(C)(C)c1nc(-c2cccc(NS(=O)(=O)c3c(F)cccc3F)c2F)c(-c2ccnc(N)n2)s1,enzyme activity,inhibitor,radiometric,1 µM,remaining activity,59%
Nc1ncnc2occ(-c3ccc(NC(=O)Nc4cc(C(F)(F)F)ccc4F)cc3)c12,cell-free assay,inhibitor,,20 µM,remaining signal,89%
O=C(Nc1cnn(-c2csc(C(=O)NC3COC3)c2)c1)Nc1ccccc1Cl,enzyme activity,inhibitor,,5 µM,remaining activity,97%
COc1cc2ncnc(Nc3ccc(Oc4ccccc4)cc3C)c2cc1OC,enzyme activity,inhibitor,,1 µM,inhibition,-2%
CCCS(=O)(=O)Nc1ccc(F)c(C(=O)c2c[nH]c3ncc(-c4ccc(Cl)cc4)cc23)c1F,enzyme activity,inhibitor,,1 µM,inhibition,< 10%
COc1cc2c(N3CCN(C(=O)Nc4ccc(OC(C)C)cc4)CC3)ncnc2cc1OCCCN1CCCCC1,cell-free assay,,,0.5 µM,remaining signal,106%
Cc1noc([C@H]2C[C@@H](c3ccc(C(F)(F)F)cc3)CN(C(=O)N3CCS(=O)(=O)C3)C2)n1,cell-free assay,,competition with immobilised ligand,1 µM,remaining binding,99%
CS(=O)(=O)CCNCc1ccc(-c2ccc3ncnc(Nc4ccc(OCc5cccc(F)c5)c(Cl)c4)c3c2)o1,cell-free assay,,,0.5 µM,remaining signal,90.3%
CN(C)CC#Cc1ccc(OCCCc2sc(N3CCc4cccc(C(=O)Nc5nc6ccccc6s5)c4C3)nc2C(=O)O)c(F)c1,cell-free assay,,competition with immobilised ligand,1 µM,remaining binding,100%
